Assay outcomes as filed in PubChem.
Only a selection was taken, and hits are over-represented in it overall.
FXN GAA850 act: frataxin GAA850 promoter activation. AID 540364. activation, % at 6 µM. HEK293 lucGAA850 FXN promoter luciferase reporter, 24 h; percent of 10 µM SAHA response. 360,000 compounds, 0.56% hits;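 active means activation above the average of all compounds screened plus 3 SD, cutoff fixed separately per campaign, cut at about 7.5% in these data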
UPR XBP1 act: activators of adaptive arm of unfolded protein response (XBP1); CHO-XBP1 luciferase reporter, IRE1-XBP1 UPR activation, luminescence; percent of tunicamycin response, DMSO as zero; activation, % at 20 µM; 330,000 compounds, 0.33% hits; AID 463104;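 active means versus positive control, 20 µM dose yields 30% or more activation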
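Material: IRE1-XBP1 luciferase reporter CHO line / Quantity: one thousand reporter cells per well / Buffer or medium: F12 with 10% serum / Compound: 20 µM single concentration, DMSO 1% / Times: 6 h treatment, 37 °C / Detection: Steady-Glo luciferase glow luminescence, 10 min after reagent addition / Benchmarks: tunicamycin high, DMSO low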
CHOP inhibitor: inhibitors of CHOP induction in ER stress response | CHO-K1 CHOP-promoter luciferase, tunicamycin-induced, 15-18 h | inhibition, % at 10 µM | 220,000 compounds, 3.8% hits;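 active means compounds that reduced the stress-induced luciferase reporter signal by more than about 70% of percent inhibition, limit read from the data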
UPR CHOP act: activators of apoptotic arm of unfolded protein response (CHOP). CHO-CHOP luciferase reporter, UPR activation, luminescence; percent of tunicamycin response over DMSO baseline. activation, % at 10 µM. 330,000 compounds, 0.34% hits;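 active means at 10 µM dose, activation of 40% or more, normalized to positive control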
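Assay system: CHO cells with stable CHOP pathway luciferase reporter; Buffer or medium: F12 plus 10% serum; Times: 16-18 h cell attachment, then 6 h compound exposure, 37 °C; Signal: luciferase luminescence; Read-out basis: percent activation relative to tunicamycin control; Control set: tunicamycin high control, DMSO low control.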
Of the large screens only hits and unclear results are named; the others gave an inactive call.

Cn1c2ccccc2n2c(=O)c(Cl)c(-c3ccccc3)c(C#N)c12	CHOP inhibitor 72.9
O=C(NC(Nc1ncc(S(=O)(=O)c2ccc([N+](=O)[O-])cc2)s1)(C(F)(F)F)C(F)(F)F)c1ccc(Cl)cc1	CHOP inhibitor 88
CCOc1ccc2nc(Cl)c(C3CC(c4ccco4)=NN3S(=O)(=O)c3ccccc3)cc2c1 (centres undefined)	none
CCOc1ccc(N2C(=O)CC(Sc3nnnn3-c3ccccc3)C2=O)cc1 (centres undefined)	CHOP inhibitor 107.5 (no result: UPR XBP1 act, UPR CHOP act)
Cc1cccc(NC(=O)CSc2nnc(CSc3nc(C)cc(C)n3)o2)c1	none
Cc1ccc(NC(=S)NNC(=S)NC2CCCCC2)cc1	none
CCN(CC(O)Cn1c2ccccc2c2ccccc21)S(=O)(=O)c1ccc(F)cc1 (centres undefined)	CHOP inhibitor 70
COc1cc2c(cc1NC(=O)COCC(=O)O)oc1ccccc12	none (no result: CHOP inhibitor)
COC(=O)[C@H]1C[C@H](OC(=O)NCc2ccccc2F)[C@@]2(O)CN(S(=O)(=O)c3ccc(C)cc3)CC2[C@H]1C(=O)OC (some centres undefined)	none (no result: UPR XBP1 act, CHOP inhibitor, UPR CHOP act)
CN(C)CCNC(=O)c1cc2c(s1)-c1ccccc1OC2	none
Cc1ccc(NC(=O)c2cc(N3C(=O)C=CC3=O)ccc2N2CCOCC2)cc1	CHOP inhibitor 109 (no result: UPR XBP1 act, UPR CHOP act)
COc1cc2ccccc2cc1-c1nnc(COc2ccccc2)o1	CHOP inhibitor 82
O=C(OCc1cn([C@H]2CN(C(=O)C3CCCCC3)[C@@H](c3ccccc3)C[C@@H]2O)nn1)c1ccccc1	none (no result: UPR XBP1 act, CHOP inhibitor, UPR CHOP act)
Cc1ccc(F)c(C(=O)N2CCCC(C)(C(=O)NS(=O)(=O)C3CC3)C2)c1F (centres undefined)	none (no result: UPR XBP1 act, CHOP inhibitor, UPR CHOP act)
O=C(Sc1cccc2cccnc12)c1ccccc1Br	UPR CHOP act 62 (no result: CHOP inhibitor)
N#Cc1ccc(-c2cccc3nccn23)cc1	none (no result: UPR XBP1 act, CHOP inhibitor, UPR CHOP act)
Clc1cccc(-c2ccc(CNCc3ccccn3)o2)c1	none (no result: CHOP inhibitor)
Cc1ccc(CNc2ncnc3c2cnn3-c2ccccc2)cc1	CHOP inhibitor 95.3
COc1cccc(S(=O)(=O)NCc2ccc(C(=O)Nc3cccc(Cl)c3)cc2)c1	CHOP inhibitor 70.6
COc1cc(C(O)c2nc(-c3ccncc3)cs2)ccc1F (centres undefined)	none (no result: UPR XBP1 act, CHOP inhibitor, UPR CHOP act)
COC(=O)c1cccc2c1-c1ccccc1/C2=N\NC(N)=O	none (no result: CHOP inhibitor)
COc1ccc(C)cc1S(=O)(=O)Nc1ccc(F)cc1	none
CC1(C)CC(=O)c2cnc(N3CCN(c4ccccc4)CC3)nc2C1	CHOP inhibitor 87
CCOC(=O)c1c(N)sc(C(N)=O)c1C	none
COc1ccc(N(CC(=O)N2CCN(c3ccccc3)CC2)S(=O)(=O)c2ccccc2)cc1	none (no result: UPR XBP1 act, CHOP inhibitor, UPR CHOP act)
OC(c1cccc(Cl)c1)c1nc(-c2ccc(Cl)cc2)cs1 (centres undefined)	none (no result: UPR XBP1 act, CHOP inhibitor, UPR CHOP act)
CCn1nccc1NC(=O)c1csc([C@@H]2C[C@H](O)[C@@H](CO)O2)n1	none (no result: UPR XBP1 act, CHOP inhibitor, UPR CHOP act)
Cc1cccc(NC(=O)COc2cccc3c2CCNC3=O)c1	none (no result: UPR XBP1 act, CHOP inhibitor, UPR CHOP act)
O=C(c1cccc2ccccc12)N1CCCCC1	none (no result: CHOP inhibitor)
CN(C)c1nc(Nc2ccc(Cl)cc2)nc(OCC#N)n1	CHOP inhibitor 72.6
CC1(C)N=C(N)N=C(N)N1c1ccc(CCCCc2ccccc2)cc1	none (no result: UPR XBP1 act, CHOP inhibitor, UPR CHOP act)
O=c1cc(N=Nc2ccc(Cl)cc2)[nH]c(=O)[nH]1	CHOP inhibitor 105 (no result: UPR XBP1 act, UPR CHOP act)
Cc1cccc(C)c1NS(=O)(=O)c1ccc(NC(=O)c2ccc(Cl)c([N+](=O)[O-])c2)cc1	CHOP inhibitor 73
Cc1ccc(NC(=O)COc2ccc3oc4c(c3c2)CCCC4)nc1	CHOP inhibitor 76
NC1=NC[C@H](CC2CCCCC2)N1CCc1cc(C(F)(F)F)cc(C(F)(F)F)c1	CHOP inhibitor 94
CCOc1ccc(NC(=O)Cn2nnc3c(cnn3-c3ccc(F)cc3)c2=O)cc1	CHOP inhibitor 72.2
O=[N+]([O-])c1ccc(N/N=C/c2ccc(O)c(O)c2O)c(S(=O)(=O)N2CCOCC2)c1	none
COc1ccc(OC)c(NC(=O)Nc2nc(CN(C)C)cs2)c1	none (no result: UPR XBP1 act, CHOP inhibitor, UPR CHOP act)
O=C(O)CC/C(=C\c1ccc(N2CCCC2)c([N+](=O)[O-])c1)c1nc2ccccc2s1	CHOP inhibitor 95
O=C(Nc1ccc2c(c1)OCO2)c1ccccn1	none (no result: CHOP inhibitor)
O=C(CC1CCCCC1)N1CCC(c2nc(-c3ccc(S(=O)(=O)N4CCCC4)cc3)no2)CC1	CHOP inhibitor 95.1
COc1cccc(-c2cc(C(=O)Nc3c(C)nn(Cc4ccccc4C)c3C)no2)c1	CHOP inhibitor 70.4
CCCc1cc2c(cc1NC(=O)c1ccc(C(C)(C)C)cc1)OCO2	none
CC(=O)/C(=N\Nc1ccccc1)Sc1cccc2cccnc12	none
CN(C)CCCN(C(=O)c1ccc2c(c1)CCCC2)c1nc2ccc(Cl)cc2s1	CHOP inhibitor 89.9
O=P(OC1CCCCC1)(OC1CCCCC1)C(O)c1ccc(Cl)cc1Cl (centres undefined)	CHOP inhibitor 91.6
COc1cccc(/C=N/Nc2ncnc3scc(-c4ccccc4)c23)c1OC	CHOP inhibitor 71
Cc1nn(-c2ccccc2)c2nc(-c3ccncc3)cc(C(=O)NCc3ccco3)c12	CHOP inhibitor 72
CCCCn1c(=N)n(CC(O)COc2ccc(C)cc2)c2ccccc21 (centres undefined)	CHOP inhibitor 72
Cc1ccccc1OCC(=O)N/N=C/c1cn(Cc2ccccc2)c2ccccc12	CHOP inhibitor 73
Nn1c(COc2ccccc2F)nnc1SCC(=O)NCC1CCCO1 (centres undefined)	none (no result: UPR XBP1 act, CHOP inhibitor, UPR CHOP act)
COc1cc2nc(NC(=O)c3ccc(Cl)cc3)[nH]c(=O)c2cc1OC	CHOP inhibitor 72
COc1cc(OC)c(C(=O)Nc2cc(S(=O)(=O)N3CCOCC3)ccc2N2CCOCC2)cc1OC	none (no result: UPR XBP1 act, CHOP inhibitor, UPR CHOP act)
Cc1ccc(NC(=O)Nc2nnc([C@H]3C[C@H](O)[C@@H](CO)O3)s2)cc1	none (no result: UPR XBP1 act, CHOP inhibitor, UPR CHOP act)
COc1ccc(-n2c(=S)[nH]c3cc(C(=O)Nc4ccccc4OC)ccc3c2=O)c(OC)c1	none (no result: CHOP inhibitor)
Cc1ccc(N2C(=O)NC(NC(=O)C(C)(C)C)(C(F)(F)F)C2=O)cc1C (centres undefined)	none
CCOC(=O)C1=C(C)Nc2nc3ccccc3n2C1c1ccccc1 (centres undefined)	CHOP inhibitor 78
O=c1ccoc2ccccc12	none (no result: UPR XBP1 act, CHOP inhibitor, UPR CHOP act)
O=C(Nc1ccccc1Oc1ccccc1)c1ccc(Br)o1	CHOP inhibitor 86
CCOc1cc(-c2cc(-c3ccc(C)cc3)nc(N)c2C#N)ccc1O	CHOP inhibitor 70.1
